Each structure is given as a SMILES string.

This note sets out measurements from ChEMBL document CHEMBL2086278, “Synthesis and biological evaluation of ester prodrugs of Benzafibrate as orally active hypolipidemic agents” (Eur J Med Chem, 2012).

The nature of data set [1]: Prodrug conversion in 0.2 M phosphate buffer solution assessed as benzofibrate formation at pH 7.4 at 40 degC after 4 hrs by HPLC analysis. The following applies: pH 7.4, 4 h.
The nature of data set [2]: Octanol-phosphate buffer partition coefficient, log P of the compound at pH 7.4 by HPLC analysis. The data set is classed as physicochemical. The method in brief: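 1-Octanol and 0.2 M phosphate buffer pH 7.4, mutually pre-saturated 24 h. Compound shaken between 5 mL of each phase for 60 min at 400 rpm, 25 °C, then centrifuged at 3500 rpm for 5 min. Each phase quantified by HPLC at 254 nm. log P = log of octanol/un-ionized aqueous concentration ratio, mean of triplicate.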

The nature of data set [3]: Prodrug conversion in 0.1 M phosphate buffer solution assessed as benzofibrate formation at pH 5.2 at 40 degC after 4 hrs by HPLC analysis. Format: physicochemical. Particulars: pH 5.2, 4 h. The essentials:
(§1)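 10 mg test compound in 10 mL buffer shaken at 400 rpm, 40 °C, 4 h. Buffers: 0.2 M HCl pH 1.0, 0.1 M citric acid pH 3.0, 0.1 M phosphate pH 5.2, 0.2 M phosphate pH 7.4, 0.1 M boric acid pH 9.0. Filtered 0.20 µm; filtrate analysed by HPLC at 254 nm (C-8 column, gradient) for bezafibrate formed / % hydrolysed.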

Data set [4] has as its system Mus musculus. Description: Hypolipidemic activity in Swiss albino mouse assessed as reduction in plasma total cholesterol level at 50 mg/kg, po for 8 days measured on day 9 by spectrophotometry relative to control. The data set is classed as functional. Further details: scale not given: the % may be the effect or the level left. The method in brief:
(§2)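 Male Swiss albino mice, 21–30 g, chow fed, acclimatised 1 week; n = 10/group. Oral gavage 50 mg/kg/day for 8 days, suspended in Tween-80 5 µL/mL in 0.5% CMC (10 mL/kg); vehicle controls. Fasted 12 h; day 9 blood taken 1 h post-dose under mild ether. Plasma (4000 rpm, 10 min) TG/TC by spectrophotometric kit; % fall vs control; mean ± SE, ANOVA with Dunnett's.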

Data set [5] deals with Mus musculus. The experiment in a line: Hypolipidemic activity in Swiss albino mouse assessed as reduction in plasma triglyceride level at 50 mg/kg, po for 8 days measured on day 9 by spectrophotometry relative to control. The data set is classed as functional. The arrangement: scale not given: the % may be the effect or the level left. The method in brief: as §2
A short description of data set [6]: Aqueous stability of the compound in 0.1 M citric acid buffer at pH 3 at 40 degC after 4 hrs by HPLC analysis. The data set is classed as physicochemical. The following applies: pH 3, 4 h. The essentials:
as §1

The nature of data set [7]: Prodrug conversion in 0.1 M boric acid buffer solution assessed as benzofibrate formation at pH 9.0 at 40 degC after 4 hrs by HPLC analysis. The following applies: pH 9, 4 h.
Data set [8] is described as follows: Aqueous stability of the compound in 0.2 M hydrochloric acid buffer solution at pH 1 at 40 degC after 4 hrs by HPLC analysis. The data set is classed as physicochemical. Particulars: pH 1, 4 h. The essentials: as §1
For data set [9], the system named is Mus musculus. Description: Hypolipidemic activity in Swiss albino mouse assessed as reduction in plasma triglyceride level at 30 mg/kg, po for 8 days measured on day 9 by spectrophotometry relative to control. Format: functional. The arrangement: scale not given: the % may be the effect or the level left. The essentials: (§3)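 Dose-response in male Swiss albino mice (21–30 g, chow fed): oral dosing at 10, 30 or 100 mg/kg/day, vehicle Tween-80 in 0.5% CMC. Plasma triglyceride and total cholesterol measured spectrophotometrically with a commercial kit; % fall relative to untreated control.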

In data set [10] the test system is Mus musculus. The experiment in a line: Hypolipidemic activity in Swiss albino mouse assessed as reduction in plasma triglyceride level at 10 mg/kg, po for 8 days measured on day 9 by spectrophotometry relative to control. The arrangement: scale not given: the % may be the effect or the level left. Format: functional. The essentials: as §3
The test system of data set [11] is Mus musculus. The experiment in a line: Hypolipidemic activity in Swiss albino mouse assessed as reduction in plasma total cholesterol level at 10 mg/kg, po for 8 days measured on day 9 by spectrophotometry relative to control. The data set is classed as functional. Further details: scale not given: the % may be the effect or the level left. The essentials:
as §3

Data set [12] relates to Mus musculus. Description: Hypolipidemic activity in Swiss albino mouse assessed as reduction in plasma total cholesterol level at 100 mg/kg, po for 8 days measured on day 9 by spectrophotometry relative to control. The arrangement: scale not given: the % may be the effect or the level left. Format: functional. The essentials: as §3
The subject of data set [13] is Mus musculus. Description: Hypolipidemic activity in Swiss albino mouse assessed as reduction in plasma triglyceride level at 100 mg/kg, po for 8 days measured on day 9 by spectrophotometry relative to control. The data set is classed as functional. Further details: scale not given: the % may be the effect or the level left. The essentials:
as §3

The subject of data set [14] is Mus musculus. Description: Hypolipidemic activity in Swiss albino mouse assessed as reduction in plasma total cholesterol level at 30 mg/kg, po for 8 days measured on day 9 by spectrophotometry relative to control. Format: functional. Further details: scale not given: the % may be the effect or the level left. The method in brief: as §3

As usually defined, the logD is the decadic logarithm of the distribution of all forms, ionised or not, between an organic phase and buffer at a given pH. Take `CC(C)(C)C(=O)OCOC(=O)C(C)(C)Oc1ccc(CCNC(=O)c2ccc(Cl)cc2)cc1`: the Drug metabolism stood at 2.2 µg/mL in data set [1], 1.7 µg/mL in [3] and 0.8 µg/mL in data set [7]. Also, in data set [2], the pH-dependent lipophilicity (logD) came out at 5.1. The Activity in data set [4] was 3.4%; in [5], 18.8%. In addition, the Stability result in data set [6] and in [8] was “Stable” in each case.
On to `CC(C)OC(=O)OCOC(=O)C(C)(C)Oc1ccc(CCNC(=O)c2ccc(Cl)cc2)cc1`, for which the Activity in data set [4] and in data set [5] was 3% in each case.
`CC(C)OC(=O)OC(C)OC(=O)C(C)(C)Oc1ccc(CCNC(=O)c2ccc(Cl)cc2)cc1` (stereo not drawn): the Activity in data set [4] is -5.6%; in data set [5] it was 3.9%.
As to `Cc1oc(=O)oc1COC(=O)C(C)(C)Oc1ccc(CCNC(=O)c2ccc(Cl)cc2)cc1`, the Activity in data set [9] amounted to 27.1%; in data set [10] it was 3.51%; in data set [11], 4.9%; in data set [12] it was 4%; in [4], 13%; in data set [13] it was 22.3%. In addition, the Activity in data set [5] is 30.2%; in data set [14], 2%. Also, the Drug metabolism in data set [1] was 0.5 µg/mL; in [3], 0.2 µg/mL; in data set [7], 2.6 µg/mL. This molecule displayed a pH-dependent lipophilicity (logD) in data set [2] of 3.1. Besides, the Stability entry in [6] and in data set [8] was “Stable” in each case.
`CC(=O)OCCOC(=O)C(C)(C)Oc1ccc(CCNC(=O)c2ccc(Cl)cc2)cc1`: the results for the Drug metabolism in [1], in data set [3] and in data set [7] were 1.8 µg/mL, 0.7 µg/mL and 2.5 µg/mL, respectively. The same molecule returned a log distribution coefficient (logD) in data set [2] of 3.8. Besides, the Activity came to 2.4% in [4] and 9.6% in data set [5]. For the same molecule, the Stability entry in data set [6] and in [8] was “Stable” in each case.
`CC(=O)OC(C)OC(=O)C(C)(C)Oc1ccc(CCNC(=O)c2ccc(Cl)cc2)cc1` (stereo not drawn): the Drug metabolism in data set [1] turned out to be 0.9 µg/mL; in data set [3], 0.2 µg/mL; in [7], 6.6 µg/mL. This molecule displayed a logD in [2] of 4.5. Also, the Activity in data set [4] was 4.3%; in [5], 17.2%. Moreover, the Stability entry in [6] and in data set [8] was “Stable” each time.
With `CC(C)(Oc1ccc(CCNC(=O)c2ccc(Cl)cc2)cc1)C(=O)O` [BEZAFIBRATE], in data set [2], the logD is 1.5. Also, the Activity in data set [4] amounted to 10.4%; in [5] it was 11.4%.
`CC(C)(Oc1ccc(CCNC(=O)c2ccc(Cl)cc2)cc1)C(=O)OCCN1CCOCC1`: the Drug metabolism in data set [1] was found to be 6.2 µg/mL; in data set [3], 6.3 µg/mL; in data set [7], 8.8 µg/mL. The logD in [2] was 5.1. Moreover, the Activity in [4] was 3%; in [5], 11.8%. For the same molecule, the Stability result in data set [6] and in data set [8] was “Stable” in each case.
